Rows were chosen to be rich in hits. Some 3.5% of all compounds tested hit in one or more screens of this group.
RGS4 block = inhibitors of human RGS4 | HEK293 M3R/RGS4 inducible, Fluo-4 calcium flux; active compounds read high; triggered by carbachol at its EC20 | actives 0.45% (n = 310,000) | AID 463165 | B-score at 10 µM;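 active = B-score, a plate-corrected calcium signal, over three deviations above library mean, with baseline fluorescence within five deviations of library mean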;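 also: RGS4 expression induced by doxycycline in cells with stable M3 receptor; B-score is computed from the integrated fluorescence ratio over baseline after carbachol; higher B-score means a larger calcium signal and so more RGS4 inhibition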
Target sequence (P49798 whole entry, looked up): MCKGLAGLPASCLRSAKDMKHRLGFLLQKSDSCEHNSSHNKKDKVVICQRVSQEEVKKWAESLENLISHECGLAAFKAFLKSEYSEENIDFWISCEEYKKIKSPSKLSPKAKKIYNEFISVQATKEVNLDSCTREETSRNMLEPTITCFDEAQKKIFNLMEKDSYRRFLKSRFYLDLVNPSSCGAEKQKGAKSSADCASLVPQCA
MrgX1 allo act = human MrgX1 positive allosteric modulation, primary screen. Q96LB2. MrgX1-HEK293, Fluo-4 calcium flux, FDSS; active compounds read high. B-score at 10 µM. actives 0.63% (n = 310,000). AID 588675;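 active = plate-corrected calcium response at least 3 library SD above typical, normal starting fluorescence, not activating the receptor alone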;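 also: compound read alongside a low EC10 to EC30 dose of BAM8-22 agonist; peak minus trough fluorescence over baseline measured at the second addition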
Target sequence (Q96LB2 whole entry, looked up): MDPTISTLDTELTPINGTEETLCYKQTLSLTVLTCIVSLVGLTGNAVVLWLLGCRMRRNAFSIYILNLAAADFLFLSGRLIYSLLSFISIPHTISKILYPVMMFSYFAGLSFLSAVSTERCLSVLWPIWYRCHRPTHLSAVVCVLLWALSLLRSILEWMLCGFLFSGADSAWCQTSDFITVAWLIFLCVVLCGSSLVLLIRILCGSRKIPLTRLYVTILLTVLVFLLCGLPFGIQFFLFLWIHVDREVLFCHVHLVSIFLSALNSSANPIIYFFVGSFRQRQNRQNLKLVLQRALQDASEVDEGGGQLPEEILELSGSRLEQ
MrgX1 antag = blocks BAM8-22 activation of human MrgX1 receptor. actives 1.3% (n = 310,000). B-score at 10 µM. MRGX1-HEK293 calcium flux, Fluo-4, BAM8-22 antagonism; active compounds read low. AID 588676. Q96LB2;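 active = calcium-response B-score plate-corrected more than 3 library SD below zero, starting fluorescence within 5 deviations, no agonist response on first addition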;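 also: peak minus trough fluorescence over baseline after final BAM8-22 challenge near maximal dose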
RGS4 act = RGS4 potentiation or activation. AID 463111. actives 0.92% (n = 310,000). B-score at 10 µM. HEK293 M3R/inducible RGS4, carbachol calcium flux Fluo4; active compounds read low;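 active = B-score of the integrated calcium signal more than 4 SD below the library mean, with starting fluorescence not abnormally high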;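 also: negative B-score means reduced calcium response which marks RGS4 activation or potentiation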
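Material: Inducible-RGS4 HEK293 cells carrying M3 receptor; also added: carbachol at ECmax as muscarinic agonist stimulus; incubation: compound preincubation 20 min at room temperature before agonist; signal: Fluo4-AM (2 µM) calcium-flux fluorescence, kinetic read; measure: integrated calcium ratio converted to B score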
MrgX1 ag = agonists of human MrgX1 receptor; Q96LB2; MrgX1-HEK293 cells, Fluo-4 calcium fluorescence, agonist mode; active compounds read high; B-score at 10 µM; actives 0.44% (n = 310,000);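 active = calcium response B-score plate-corrected fluorescence ratio at least 3 library SD, with starting fluorescence B-score inside 5 SD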
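System – MrgX1-expressing HEK293 cells · Incubation – cells plated overnight, dye loaded 0.5 h 37 °C, 0.5 h room temperature · Technique – kinetic Fluo-4 NW fluorescence of intracellular calcium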
Active calls of the source: *; i = inactive; . = not tested or not shown.

SMILES | RGS4 block | MrgX1 allo act | MrgX1 antag | RGS4 act | MrgX1 ag
O=C(Nc1ccc2c(c1)C(=O)NC2=O)c1cc(Cl)ccc1Cl | i | i | i | i | i
COc1ccccc1NC(=O)Cn1cc(C(=O)c2ccco2)c2ccccc21 | i | i | i | i | i
COc1ccc(Br)c(C(=O)N(C)CC(=O)Nc2ccc(N3CCOCC3)cc2)c1 | i | i | i | i | i
O=C(CSc1nc(=O)n(CCCN2CCOCC2)c2c1CCCC2)Nc1ccc(F)cc1 | i | i | i | i | i
Cc1ccc(C(=O)NCC(c2ccc(F)cc2)N2CCOCC2)cc1 (centres undefined) | i | i | i | i | i
CC(C)c1ccc(N2C(=O)CSC23C(=O)N2CCCc4cccc3c42)cc1 (centres undefined) | i | i | i | -7.61* | i
CC1CCC(C(C)C)C(OC(=O)C[n+]2cc(-c3ccc(Cl)cc3)n3c2CCC3)C1 (centres undefined) | i | i | -7.05* | i | i
O=Cc1ccnc(-c2ccc(OC(=O)c3ccco3)cc2)n1 | i | i | i | i | 75.5*
CCOC(=O)c1nn(-c2cc(C(=O)OC)cc(C(=O)OC)c2)cc1O | i | i | i | i | i
NS(=O)(=O)c1ccc(NC(=S)NCCc2ccccc2)cc1 | i | i | i | i | i
C/C(=N\Nc1nc(Cl)c(Cl)cc1Cl)c1ccc(S(=O)(=O)NCc2ccco2)cc1 | i | i | i | i | i
COC(=O)c1cccc(C(=O)N2CCC(CO)(CCc3ccccc3)CC2)c1 | i | i | i | i | i
COc1ccc(Nc2nc(-c3ccccc3F)nc3ccccc23)cc1OC | i | i | i | -7.19* | i
CCOc1ccc(-c2nnc3n2N=C(c2ccc(OC)cc2)CS3)cc1 | i | i | i | i | i
CC(CNC(=O)c1cccs1)c1ccc([N+](=O)[O-])cc1 (centres undefined) | i | i | -4.63* | i | i
C/C(=C/CCC(C)C1CCC2(C)C3CCC4C(C)(C)C(=O)CCC4(C)C3=CCC12C)C(=O)O (centres undefined) | i | . | . | -7.76* | .
Cc1nn(CCOc2ccccc2)c(=O)n1-c1ccc(Cl)cc1 | i | 10.8* | i | i | i
CCCCn1c(SCC(N)=O)nc2ccc(N3CCOCC3)cc2c1=O | i | i | i | i | i
COc1cc(C(=O)NC(C)c2ccc3ccccc3c2)cc(Cl)c1O (centres undefined) | i | i | i | i | i
Cc1cc(C)nc(N/N=C/C2=C(O)CC(c3ccccc3)CC2=O)n1 (centres undefined) | i | i | i | i | i
CN1CCCC(CN2c3ccccc3Sc3ccccc32)C1 (centres undefined) | i | i | i | i | i
O=c1c2ccccc2nc(/C=C/c2ccc([N+](=O)[O-])o2)n1CCCO | i | i | i | i | i
CCOc1ccc(OCc2ccc(C(=O)N3CCCC3)o2)cc1 | i | i | i | i | i
CC[N+](C)(CC)CC(O)COCC1COc2ccccc2O1 (centres undefined) | i | i | i | i | i
O=C(N/N=C/c1ccc2cccc(OCc3ccccc3)c2n1)c1ccc(Br)cc1 | i | i | i | -10.4* | i
SMILES | RGS4 block | MrgX1 allo act | MrgX1 antag | RGS4 act | MrgX1 ag
Cc1cc2c(SCC(=O)NC3CCCC3)ncnc2s1 | i | i | i | i | i
CCOC(=O)N1CCC(N2CCN(Cc3ccccc3)C(CCO)C2)CC1 (centres undefined) | i | i | i | i | i
Cc1ccc2c(CC(=O)O)coc2c1C | i | i | i | i | i
CSc1ccccc1OCc1cc(C(=O)N2CCc3sccc3C2)no1 | i | i | i | -7.85* | i
CCCCNc1c(-c2cccc(-c3cc(C(C)=O)cs3)c2)nc2ccc(C)cn12 | i | i | i | -7.08* | i
Cc1cc(C)cc(N(C(=O)c2csnn2)C(C(=O)NC2CCCC2)c2ccccn2)c1 (centres undefined) | i | i | i | i | i
Cc1cc2c(cc3c(=O)n(CC(=O)NCCCN4CC(C)CC(C)C4)ncn32)s1 (centres undefined) | i | i | i | i | i
CCN(CC)C(=O)c1cccc(NC(=O)CC23CC4CC(CC(C4)C2)C3)c1 | i | i | i | i | i
Cc1cccc2sc(NC(=O)C3CCN(S(=O)(=O)c4cc([N+](=O)[O-])ccc4Cl)CC3)nc12 | i | i | -6.8* | i | i
CSC1=N/C(=C\c2ccc(C)cc2)C(=O)S1 | i | 15.7* | i | i | i
CCOc1ccccc1NC(=O)COC(=O)CCOc1cc(C)ccc1C | i | i | i | i | i
O=S(=O)(c1ccc(Br)cc1)N1CCCN(Cc2cccc(F)c2)CC1 | i | i | i | -8.31* | i
Cc1ccc(S(=O)(=O)Nc2ccccc2C(=O)N2CCN(C)CC2)cc1 | i | i | i | i | i
Fc1ccccc1-c1nc2c(s1)CCc1onc(-c3ccc(Br)cc3)c1-2 | i | i | -5.38* | i | i
CCOC(=O)C1(C)NC(c2ccc(OC)cc2OC)C2C(=O)N(c3cccc(OC)c3)C(=O)C21 (centres undefined) | i | i | i | i | i
CCOC(=O)SC1=N/C(=C\c2ccc(N(C)C)cc2)C(=O)S1 | i | 7.83* | i | i | i
CCN(CC)C(CNC(=O)c1cc(=O)[nH]c2ccccc12)c1ccccc1Cl (centres undefined) | i | i | i | -7.47* | i
NNC(=O)Nc1cccc(C(F)(F)F)c1 | i | 11.9* | i | i | i
Cc1ccc(Nc2nc(N)nc(CN3CCN(Cc4ccc5c(c4)OCO5)CC3)n2)c(C)c1 | i | i | i | i | i
CC1=C/C(=C\C=C(C#N)C#N)N(C)c2ccccc21 | i | i | -5.75* | i | i
Cc1ccccc1S(=O)(=O)Oc1ccc2ccc(O)cc2c1 | i | i | i | -8.88* | i
COc1ccc2c(c1)C(=O)N(c1ccc(C)cc1)C(=O)C2 | i | i | -4.81* | i | i
COc1cc(/C=C/C(=O)O)cc(S(=O)(=O)Nc2cccc(SC)c2)c1OC | i | i | -6.31* | i | i
